These results are taken from ChEMBL document CHEMBL4406821, “Novel dual inhibitors targeting CDK4 and VEGFR2 synergistically suppressed cancer progression and angiogenesis” (Eur J Med Chem, 2019).

The term inhibition denotes the change of the read-out against control, counted positive when it falls.

Active and inactive are the calls of the source. No cut-off for these calls is given here.

Assay [1] deals with HeLa. Nature of the assay: Induction of apoptosis in human HeLa cells assessed as decrease in Bcl2 expression at 80 nM incubated for 48 hrs by Western blot analysis. The format is functional, cell-based. In a few lines:
(§1)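 Cells were treated for 48 h, washed three times with PBS, and lysed in RIPA buffer. Immunoblots used anti-Rb, anti-phospho-Rb, anti-Ki67 and anti-Bcl-2 (each 1:1000), with β-actin as loading control.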
Background: Immunoblotting shows a protein as a band on a membrane.

Assay [2] concerns the target Tyrosine-protein kinase Blk (Homo sapiens) (UniProt P51451). Briefly: Inhibition of recombinant full length human BLK at 1 uM using poly(Glu, Tyr) 4:1 as substrate incubated for 40 mins in presence of [gamma-33P]-ATP by scintillation counting method relative to control. In a few lines: (§2)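 Kinase panel profiling at 1 μM performed by Eurofins KinaseProfiler; percent inhibition reported as mean of two independent experiments.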

The target in assay [3] is Bone morphogenetic protein receptor type-2 (Homo sapiens) (UniProt Q13873). Briefly: Inhibition of recombinant human BMPR2 (172 to 734 residues) at 1 uM using myelin ba as substrate incubated for 120 mins in presence of [gamma-33P]-ATP by scintillation counting method relative to control. A digest of the protocol: as §2
Assay [4] concerns Macrophage colony-stimulating factor 1 receptor (Homo sapiens), P07333 [Y969C]. Nature of the assay: Inhibition of recombinant human FMS Y969C mutant (538 to end residues) at 1 uM using EEEEYEEEEEEYY as substrate incubated for 40 mins in presence of [gamma-33P]-ATP by scintillation counting method relative to control.
Assay [5] addresses Rhodopsin kinase GRK7 (Homo sapiens) (UniProt Q8WTQ7). Briefly: Inhibition of recombinant human full length GRK7 at 1 uM using casein as substrate incubated for 40 mins in presence of [gamma-33P]-ATP by scintillation counting method relative to control.
Assay [6] deals with Inhibitor of nuclear factor kappa-B kinase subunit epsilon (Homo sapiens) (UniProt Q14164). Nature of the assay: Inhibition of recombinant human full length IKKepsilon at 1 uM using casein as substrate incubated for 40 mins in presence of [gamma-33P]-ATP by scintillation counting method relative to control.
The target in assay [7] is Tyrosine-protein kinase Lck (Homo sapiens) (UniProt P06239). Briefly: Inhibition of recombinant human full length LCK at 1 uM using KVEKIGEGTYGVVYK as substrate incubated for 40 mins in presence of [gamma-33P]-ATP by scintillation counting method relative to control.
The target in assay [8] is Serine/threonine-protein kinase STK11 (Homo sapiens) (UniProt Q15831). Nature of the assay: Inhibition of recombinant human full length LKB1 at 1 uM using LSNLYHQGKFLQTFCGSPLYRRR as substrate incubated for 40 mins in presence of [gamma-33P]-ATP by scintillation counting method relative to control.
Assay [9] has as its target Ribosomal protein S6 kinase alpha-5 (Homo sapiens) (UniProt O75582). Briefly: Inhibition of recombinant human MSK1 (2 to end residues) at 1 uM using GRPRTSSFAEGKK as substrate incubated for 40 mins in presence of [gamma-33P]-ATP by scintillation counting method relative to control.
Assay [10] addresses Myosin-IIIb (Homo sapiens) (UniProt Q8WXR4). Briefly: Inhibition of recombinant human MYO3B (1 to 326 residues) at 1 uM using RLGRDKYKTLRQIRQ as substrate incubated for 40 mins in presence of [gamma-33P]-ATP by scintillation counting method relative to control.
Assay [11] addresses Serine/threonine-protein kinase PLK1 (Homo sapiens) (UniProt P53350). Briefly: Inhibition of recombinant human full length PLK1 at 1 uM using casein as substrate incubated for 40 mins in presence of [gamma-33P]-ATP by scintillation counting method relative to control.
The target in assay [12] is Eukaryotic translation initiation factor 2-alpha kinase 3 (Homo sapiens) (UniProt Q9NZJ5). Briefly: Inhibition of recombinant human PEK (536 to end residues) at 1 uM using RSRSRSRSRSRSRSR as substrate incubated for 40 mins in presence of [gamma-33P]-ATP by scintillation counting method relative to control.
In assay [13] the target is Serine/threonine-protein kinase SIK1 (Homo sapiens) (UniProt P57059). Briefly: Inhibition of recombinant human SIK (1 to 281 residues) at 1 uM using AMARAASAAALARRR as substrate incubated for 40 mins in presence of [gamma-33P]-ATP by scintillation counting method relative to control.
Assay [14] addresses Serine/threonine-protein kinase ULK2 (Homo sapiens) (UniProt Q8IYT8). Briefly: Inhibition of recombinant human ULK2 (1 to 306 residues) at 1 uM using as casein substrate incubated for 40 mins in presence of [gamma-33P]-ATP by scintillation counting method relative to control. In a few lines: (§3)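 Tested at a single 1 uM in an outsourced commercial kinase-profiling panel, read as percent inhibition. Each value is the mean of two independent experiments.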

In assay [15] the target is Wee1-like protein kinase (Homo sapiens) (UniProt P30291). Nature of the assay: Inhibition of recombinant human WEE1 (214 to end residues) at 1 uM using LSNLYHQGKFLQTFCGSPLYRRR as substrate incubated for 40 mins in presence of [gamma-33P]-ATP by scintillation counting method relative to control.
The target of assay [16] is Wee1-like protein kinase 2 (Homo sapiens) (UniProt P0C1S8). Nature of the assay: Inhibition of recombinant human full length WEE1B at 1 uM using LSNLYHQGKFLQTFCGSPLYRRR as substrate incubated for 40 mins in presence of [gamma-33P]-ATP by scintillation counting method relative to control. A digest of the protocol: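 Single-point inhibition at 1 uM measured in a commercial kinase profiling panel (KinaseProfiler); each value is the mean of two independent experiments.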

The target in assay [17] is Mast/stem cell growth factor receptor Kit (Homo sapiens) (UniProt P10721). Nature of the assay: Inhibition of recombinant human cKIT (544 to end residues) at 1 uM using poly(Glu, Tyr) 4:1 as substrate incubated for 40 mins in presence of [gamma-33P]-ATP by scintillation counting method relative to control. In a few lines: as §3
For assay [18], the target named is Phosphatidylinositol 4-phosphate 3-kinase C2 domain-containing subunit alpha (Homo sapiens) (UniProt O00443). Nature of the assay: Inhibition of recombinant human PI3KC2alpha (299 to end residues) at 1 uM using phosphatidylinositol as substrate incubated for 40 mins in presence of [gamma-33P]-ATP by scintillation counting method relative to control. A digest of the protocol:
as §3

Assay [19] addresses Phosphatidylinositol 4,5-bisphosphate 3-kinase catalytic subunit gamma isoform (Homo sapiens) (UniProt P48736). Briefly: Inhibition of recombinant human full length PI3K p120gamma at 1 uM using phosphatidylinositol-4, 5-bisphosphate as substrate incubated for 40 mins in presence of [gamma-33P]-ATP by scintillation counting method relative to control.
The test system of assay [20] is MDA-MB-231. Briefly: Induction of cell cycle arrest in human MDA-MB-231 cells assessed as decrease in accumulation in S phase at 20 to 40 nM incubated for 36 hrs by propidium iodide staining based flow cytometry. In kind it is functional. A digest of the protocol: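 Cells were treated with graded concentrations for 36 h, then fixed overnight in 70% ice-cold ethanol at 4°C and resuspended in PBS. Staining used 50 µg/ml PI plus 5 µg/ml RNase at 37°C for 30 min. DNA content was analysed by FACS to give G0/G1, S and G2/M fractions.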
(In general: Flow cytometry measures light scatter and fluorescence of single cells or particles in a stream.)

In assay [21] the test system is MDA-MB-231. Briefly: Induction of apoptosis in human MDA-MB-231 cells assessed as decrease in Bcl2 expression at 20 to 40 nM incubated for 48 hrs by Western blot analysis. In kind it is functional, cell-based. A digest of the protocol: as §1

Chain of Serine/threonine-protein kinase PLK1 (Homo sapiens) (P53350 whole entry): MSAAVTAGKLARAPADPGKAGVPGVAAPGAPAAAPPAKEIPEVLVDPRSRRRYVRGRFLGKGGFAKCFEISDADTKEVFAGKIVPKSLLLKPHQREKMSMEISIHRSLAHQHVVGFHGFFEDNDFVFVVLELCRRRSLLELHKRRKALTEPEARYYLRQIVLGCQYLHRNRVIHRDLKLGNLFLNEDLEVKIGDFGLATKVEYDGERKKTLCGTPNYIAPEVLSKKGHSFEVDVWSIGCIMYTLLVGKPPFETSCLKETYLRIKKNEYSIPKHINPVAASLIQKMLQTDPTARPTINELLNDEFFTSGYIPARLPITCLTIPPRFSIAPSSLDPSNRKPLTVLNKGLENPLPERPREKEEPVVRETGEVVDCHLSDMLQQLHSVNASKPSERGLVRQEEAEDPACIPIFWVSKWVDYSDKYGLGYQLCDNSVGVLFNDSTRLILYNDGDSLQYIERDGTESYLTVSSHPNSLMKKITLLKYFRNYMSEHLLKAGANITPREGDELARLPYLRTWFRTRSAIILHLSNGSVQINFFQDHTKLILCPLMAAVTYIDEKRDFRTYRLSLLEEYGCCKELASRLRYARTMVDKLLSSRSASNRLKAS
Chain of Rhodopsin kinase GRK7 (Homo sapiens) (Q8WTQ7 whole entry): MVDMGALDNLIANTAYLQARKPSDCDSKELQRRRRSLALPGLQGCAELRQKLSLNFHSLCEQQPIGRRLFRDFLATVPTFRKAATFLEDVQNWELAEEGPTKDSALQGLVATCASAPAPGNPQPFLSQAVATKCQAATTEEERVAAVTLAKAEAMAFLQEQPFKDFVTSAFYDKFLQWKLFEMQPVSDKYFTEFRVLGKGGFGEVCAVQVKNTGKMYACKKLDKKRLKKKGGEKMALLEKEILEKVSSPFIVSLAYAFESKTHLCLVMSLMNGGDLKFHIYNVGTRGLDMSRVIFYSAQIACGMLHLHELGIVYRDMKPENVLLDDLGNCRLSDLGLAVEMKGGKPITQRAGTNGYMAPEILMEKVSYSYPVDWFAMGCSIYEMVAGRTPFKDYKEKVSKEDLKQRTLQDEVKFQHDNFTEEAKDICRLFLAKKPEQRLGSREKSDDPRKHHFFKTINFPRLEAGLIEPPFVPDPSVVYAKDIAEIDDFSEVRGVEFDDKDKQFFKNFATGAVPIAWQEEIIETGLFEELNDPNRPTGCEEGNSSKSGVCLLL
Chain of Tyrosine-protein kinase Blk (Homo sapiens) (P51451 2-505 limits assumed): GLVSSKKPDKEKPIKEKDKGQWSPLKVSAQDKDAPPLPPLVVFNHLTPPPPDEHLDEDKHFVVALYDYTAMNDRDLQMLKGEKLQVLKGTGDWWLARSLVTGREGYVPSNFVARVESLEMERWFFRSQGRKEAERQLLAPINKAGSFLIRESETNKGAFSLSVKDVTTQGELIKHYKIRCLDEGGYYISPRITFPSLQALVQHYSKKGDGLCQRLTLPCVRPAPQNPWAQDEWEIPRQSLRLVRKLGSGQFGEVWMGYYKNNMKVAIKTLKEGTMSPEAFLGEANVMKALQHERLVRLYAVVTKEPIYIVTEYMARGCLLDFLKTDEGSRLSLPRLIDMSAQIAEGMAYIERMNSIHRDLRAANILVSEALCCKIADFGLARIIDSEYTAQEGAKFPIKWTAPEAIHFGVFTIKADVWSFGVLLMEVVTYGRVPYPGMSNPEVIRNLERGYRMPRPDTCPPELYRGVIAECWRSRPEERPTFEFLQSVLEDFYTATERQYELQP
Chain of Ribosomal protein S6 kinase alpha-5 (Homo sapiens) (O75582 whole entry, looked up, the tested form may be a part): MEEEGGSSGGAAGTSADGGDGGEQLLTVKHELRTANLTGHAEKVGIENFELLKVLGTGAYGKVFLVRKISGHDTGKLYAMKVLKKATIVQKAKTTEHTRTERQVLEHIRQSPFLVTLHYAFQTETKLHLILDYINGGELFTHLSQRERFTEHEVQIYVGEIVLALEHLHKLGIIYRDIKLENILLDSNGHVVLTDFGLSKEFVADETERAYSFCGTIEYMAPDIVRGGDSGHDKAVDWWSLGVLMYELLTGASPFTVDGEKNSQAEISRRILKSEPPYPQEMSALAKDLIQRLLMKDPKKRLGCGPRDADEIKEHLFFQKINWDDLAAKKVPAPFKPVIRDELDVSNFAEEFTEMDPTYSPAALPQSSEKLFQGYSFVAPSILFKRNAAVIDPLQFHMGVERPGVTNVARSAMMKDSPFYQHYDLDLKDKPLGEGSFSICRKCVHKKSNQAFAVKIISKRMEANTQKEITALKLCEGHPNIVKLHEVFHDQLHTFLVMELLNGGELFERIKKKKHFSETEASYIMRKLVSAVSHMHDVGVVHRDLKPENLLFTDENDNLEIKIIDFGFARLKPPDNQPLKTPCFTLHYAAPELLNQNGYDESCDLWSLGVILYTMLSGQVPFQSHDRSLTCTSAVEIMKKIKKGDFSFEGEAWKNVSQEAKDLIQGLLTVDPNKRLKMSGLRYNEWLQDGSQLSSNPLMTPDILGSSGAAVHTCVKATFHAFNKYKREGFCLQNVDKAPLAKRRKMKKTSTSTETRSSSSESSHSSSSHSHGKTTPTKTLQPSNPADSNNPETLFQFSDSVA
Chain of Mast/stem cell growth factor receptor Kit (Homo sapiens) (P10721 whole entry, the tested form may be a part): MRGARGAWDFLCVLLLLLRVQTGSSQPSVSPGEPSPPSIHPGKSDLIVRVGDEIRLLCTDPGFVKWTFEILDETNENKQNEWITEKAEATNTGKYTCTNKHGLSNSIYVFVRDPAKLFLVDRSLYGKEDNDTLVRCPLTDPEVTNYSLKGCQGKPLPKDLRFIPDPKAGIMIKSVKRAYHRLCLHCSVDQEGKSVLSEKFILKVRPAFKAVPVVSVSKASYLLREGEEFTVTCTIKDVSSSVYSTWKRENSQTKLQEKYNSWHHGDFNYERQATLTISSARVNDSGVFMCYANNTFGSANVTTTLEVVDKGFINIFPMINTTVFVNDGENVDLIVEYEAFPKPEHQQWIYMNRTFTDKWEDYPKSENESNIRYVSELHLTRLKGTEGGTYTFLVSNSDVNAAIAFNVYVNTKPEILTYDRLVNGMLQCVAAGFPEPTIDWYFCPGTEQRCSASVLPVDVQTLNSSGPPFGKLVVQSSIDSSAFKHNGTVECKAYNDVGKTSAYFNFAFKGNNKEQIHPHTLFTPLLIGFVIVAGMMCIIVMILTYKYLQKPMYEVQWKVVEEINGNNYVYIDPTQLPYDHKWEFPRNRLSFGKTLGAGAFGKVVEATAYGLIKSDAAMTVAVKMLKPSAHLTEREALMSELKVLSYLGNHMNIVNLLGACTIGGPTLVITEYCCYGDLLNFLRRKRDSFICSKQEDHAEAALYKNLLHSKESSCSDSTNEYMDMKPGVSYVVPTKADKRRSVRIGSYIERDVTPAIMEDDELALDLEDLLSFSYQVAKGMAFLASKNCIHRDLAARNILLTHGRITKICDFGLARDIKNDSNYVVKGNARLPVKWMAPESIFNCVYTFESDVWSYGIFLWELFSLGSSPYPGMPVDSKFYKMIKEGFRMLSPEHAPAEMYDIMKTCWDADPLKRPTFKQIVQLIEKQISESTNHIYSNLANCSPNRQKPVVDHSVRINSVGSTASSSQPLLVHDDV
Chain of Wee1-like protein kinase 2 (Homo sapiens) (P0C1S8 whole entry, looked up): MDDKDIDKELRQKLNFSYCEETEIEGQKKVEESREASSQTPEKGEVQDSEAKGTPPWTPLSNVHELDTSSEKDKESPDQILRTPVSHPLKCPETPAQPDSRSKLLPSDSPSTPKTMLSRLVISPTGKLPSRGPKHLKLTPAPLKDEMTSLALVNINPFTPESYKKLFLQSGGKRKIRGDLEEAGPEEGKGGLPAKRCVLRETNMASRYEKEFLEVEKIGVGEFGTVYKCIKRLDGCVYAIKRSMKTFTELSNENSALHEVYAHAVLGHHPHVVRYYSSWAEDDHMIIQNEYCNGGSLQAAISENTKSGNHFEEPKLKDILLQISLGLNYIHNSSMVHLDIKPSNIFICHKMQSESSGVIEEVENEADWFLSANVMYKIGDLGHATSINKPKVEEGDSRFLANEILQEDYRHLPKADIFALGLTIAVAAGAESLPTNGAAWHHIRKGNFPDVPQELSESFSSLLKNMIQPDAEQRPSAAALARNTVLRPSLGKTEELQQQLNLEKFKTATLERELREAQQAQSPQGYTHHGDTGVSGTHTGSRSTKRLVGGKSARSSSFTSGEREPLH
Chain of Macrophage colony-stimulating factor 1 receptor (Homo sapiens), P07333 [Y969C] (P07333 whole entry Y969C): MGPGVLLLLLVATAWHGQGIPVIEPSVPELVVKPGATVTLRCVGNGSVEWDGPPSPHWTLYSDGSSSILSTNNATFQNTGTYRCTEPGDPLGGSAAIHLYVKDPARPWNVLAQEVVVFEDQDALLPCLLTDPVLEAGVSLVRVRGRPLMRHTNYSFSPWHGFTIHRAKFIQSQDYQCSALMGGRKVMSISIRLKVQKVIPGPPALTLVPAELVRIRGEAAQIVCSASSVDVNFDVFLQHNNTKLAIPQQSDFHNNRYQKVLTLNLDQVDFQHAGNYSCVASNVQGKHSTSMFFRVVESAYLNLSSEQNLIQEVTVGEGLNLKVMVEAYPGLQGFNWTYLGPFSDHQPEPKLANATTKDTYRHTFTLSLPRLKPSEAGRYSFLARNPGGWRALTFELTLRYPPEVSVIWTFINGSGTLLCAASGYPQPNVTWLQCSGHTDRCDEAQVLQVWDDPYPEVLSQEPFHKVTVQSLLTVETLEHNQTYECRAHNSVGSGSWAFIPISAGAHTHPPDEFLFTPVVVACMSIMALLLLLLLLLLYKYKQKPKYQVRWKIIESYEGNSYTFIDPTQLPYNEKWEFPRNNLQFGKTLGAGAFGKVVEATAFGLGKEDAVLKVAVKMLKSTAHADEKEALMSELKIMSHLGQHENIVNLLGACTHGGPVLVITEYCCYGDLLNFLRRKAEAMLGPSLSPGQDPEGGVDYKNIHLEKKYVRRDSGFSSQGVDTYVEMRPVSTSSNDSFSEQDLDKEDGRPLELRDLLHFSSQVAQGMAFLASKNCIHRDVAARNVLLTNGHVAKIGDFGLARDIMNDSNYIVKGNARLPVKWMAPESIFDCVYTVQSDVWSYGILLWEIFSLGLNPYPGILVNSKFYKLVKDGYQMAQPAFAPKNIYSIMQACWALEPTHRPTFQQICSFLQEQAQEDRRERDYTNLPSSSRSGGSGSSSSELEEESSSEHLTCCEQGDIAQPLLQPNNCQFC

As to `COc1cc2nccc(Oc3ccc(NC(=O)C4(C(=O)Nc5ccc(F)cc5)CC4)cc3)c2cc1OC` [CABOZANTINIB], the outcome in assay [1] was Active.
On to `Cc1ccc(NC(=O)C2(C(=O)Nc3ccc(Nc4ncc(F)c(-c5cc(F)c6nc(C)n(C(C)C)c6c5)n4)cc3)CC2)cc1`, for which the inhibition in assay [2] was 39%; in assay [3], 78%; in assay [4], 73%; in assay [5] it was 8%; in assay [6], 47%; in assay [7], 49%. Besides, the inhibition was 12% in [8]; 62% in assay [9]; 10% in [10]; 23% in [11]; 2% in [12]; 21% in assay [13]. Further, the inhibition in assay [14] came out at 0%; in [15], 5%; in assay [16] it was 0%; in assay [17], 17%; in assay [18], 0%; in assay [19], 14%. Also, the result in assay [20] and in assay [21] was Active.
